Experimental data from ChEMBL document CHEMBL4364258, “Discovery of novel benzofuran-based compounds with neuroprotective and immunomodulatory properties for Alzheimer's disease treatment” (Eur J Med Chem, 2019).
Activity calls are given as the source filed them. The rule behind the calls is not given here.

Tests used:
Homo sapiens = organism: Homo sapiens; test: Selectivity index, ratio of Ki for displacement of 3[H]-CP55940 from human recombinant CB1 receptor expressed in HEK293 cell membranes to Ki for displacement of 3[H]-CP55940 from human recombinant CB2 receptor expressed in HEK293 cell membranes
Cannabinoid receptor 2 [1] = molecular target: T1, Cannabinoid receptor 2 (Homo sapiens, UniProt P34972); test: Displacement of 3[H]-CP55940 from human recombinant CB2 receptor expressed in HEK293 cell membranes measured after 90 mins
T1 sequence (P34972 whole entry): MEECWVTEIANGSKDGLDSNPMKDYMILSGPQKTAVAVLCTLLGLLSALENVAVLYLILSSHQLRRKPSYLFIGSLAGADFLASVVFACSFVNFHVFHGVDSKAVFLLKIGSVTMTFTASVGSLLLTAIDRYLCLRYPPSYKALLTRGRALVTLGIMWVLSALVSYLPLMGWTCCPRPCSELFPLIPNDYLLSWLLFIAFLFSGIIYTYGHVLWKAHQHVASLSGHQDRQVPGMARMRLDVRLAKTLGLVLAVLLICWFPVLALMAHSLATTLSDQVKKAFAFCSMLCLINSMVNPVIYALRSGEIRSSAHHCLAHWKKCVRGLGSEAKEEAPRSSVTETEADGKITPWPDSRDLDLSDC

Cholinesterase [2] = molecular target: T2, Cholinesterase (Homo sapiens, UniProt P06276); test: Inhibition of human recombinant BuChE at 25 uM using butyrylthiocholine iodide as substrate preincubated for 20 mins followed by substrate addition by Ellman's spectrophotometric method relative to control
T2 sequence (P06276 whole entry): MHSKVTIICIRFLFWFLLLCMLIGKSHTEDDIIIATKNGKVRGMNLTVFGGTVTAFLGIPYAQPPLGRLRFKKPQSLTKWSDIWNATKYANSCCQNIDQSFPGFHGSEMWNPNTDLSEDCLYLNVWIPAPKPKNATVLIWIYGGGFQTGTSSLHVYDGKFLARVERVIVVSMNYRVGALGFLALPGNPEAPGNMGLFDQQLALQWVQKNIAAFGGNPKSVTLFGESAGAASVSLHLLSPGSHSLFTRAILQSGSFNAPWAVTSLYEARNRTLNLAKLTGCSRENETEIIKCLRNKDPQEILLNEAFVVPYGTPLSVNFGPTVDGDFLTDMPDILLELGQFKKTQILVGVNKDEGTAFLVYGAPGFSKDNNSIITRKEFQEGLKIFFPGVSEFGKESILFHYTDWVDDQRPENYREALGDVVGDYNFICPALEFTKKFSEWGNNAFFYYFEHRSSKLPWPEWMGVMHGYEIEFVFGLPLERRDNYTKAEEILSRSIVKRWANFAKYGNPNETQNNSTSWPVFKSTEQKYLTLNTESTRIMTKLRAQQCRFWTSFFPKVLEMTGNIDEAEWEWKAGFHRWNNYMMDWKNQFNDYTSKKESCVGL

Cannabinoid receptor 2 [3] = molecular target: T1, Cannabinoid receptor 2; test: Displacement of 3[H]-CP55940 from human recombinant CB2 receptor expressed in HEK293 cell membranes measured after 90 mins by Cheng-Prusoff equation analysis
Cannabinoid receptor 1 [4] = molecular target: T3, Cannabinoid receptor 1 (Homo sapiens, UniProt P21554); test: Displacement of 3[H]-CP55940 from human recombinant CB1 receptor expressed in HEK293 cell membranes measured after 90 mins by Cheng-Prusoff equation analysis
T3 sequence (P21554 whole entry): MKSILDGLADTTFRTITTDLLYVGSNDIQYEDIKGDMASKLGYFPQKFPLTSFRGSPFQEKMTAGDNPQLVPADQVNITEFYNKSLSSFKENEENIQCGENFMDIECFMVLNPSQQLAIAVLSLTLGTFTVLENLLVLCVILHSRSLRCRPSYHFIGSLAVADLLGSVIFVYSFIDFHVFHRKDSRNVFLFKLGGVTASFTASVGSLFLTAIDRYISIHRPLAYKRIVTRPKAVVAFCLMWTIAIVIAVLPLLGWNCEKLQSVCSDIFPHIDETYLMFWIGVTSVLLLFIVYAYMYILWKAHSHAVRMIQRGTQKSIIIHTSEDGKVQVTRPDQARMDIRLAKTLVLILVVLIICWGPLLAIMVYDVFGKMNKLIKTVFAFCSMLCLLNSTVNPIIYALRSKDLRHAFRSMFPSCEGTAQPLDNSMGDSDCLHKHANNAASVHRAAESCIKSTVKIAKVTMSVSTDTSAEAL

Cannabinoid receptor 1 [5] = molecular target: T3, Cannabinoid receptor 1; test: Displacement of 3[H]-CP55940 from human recombinant CB1 receptor expressed in HEK293 cell membranes measured after 90 mins
Cholinesterase [6] = molecular target: T2, Cholinesterase; test: Inhibition of human recombinant BuChE using butyrylthiocholine iodide as substrate preincubated for 20 mins followed by substrate addition by Ellman's spectrophotometric method
Cholinesterase [7] = molecular target: T2, Cholinesterase; test: Potency index, ratio of galanthamine IC50 to compound IC50 for inhibition of human recombinant BuChE
Cannabinoid receptor 2 [8] = molecular target: T1, Cannabinoid receptor 2; test: Inverse agonist activity at recombinant human CB2R expressed in CHOK1 cells assessed as increase in NKH477-stimulated intracellular cAMP levels preincubated for 15 mins followed by CB2 agonist JWH-133 addition and measured after 30 mins by chemiluminescent based cAMP Hunter assay; assay type: functional, cell-based
Cannabinoid receptor 2 [9] = molecular target: T1, Cannabinoid receptor 2; test: Inverse agonist activity at recombinant human CB2R expressed in CHOK1 cells assessed as increase in NKH477-stimulated intracellular cAMP levels after 30 mins by chemiluminescent based cAMP Hunter assay; assay type: functional, cell-based
In short: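 CHO-K1 cells stably expressing human CB2R, 30,000 cells/well, held overnight. Compound dose-response with NKH-477 (forskolin analogue, 25 µM) for 30 min at 37 °C. cAMP measured by enzyme-fragment-complementation chemiluminescence. Normalized with NKH-477 alone = 100%. Three independent experiments in triplicate, mean ± SEM.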

N9 [10] = test: Immunomodulatory activity in LPS-induced mouse N9 cells assessed as reduction in iNOS expression at 5 uM after 24 hrs by Western blotting analysis relative to control; assay type: functional; conditions: N9, 24 h
In short: (§1)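 N9 microglia on poly-L-lysine in DMEM high glucose with 10% FBS, plated 2.5×10^5 cells/35 mm dish. Activated with LPS 100 ng/mL together with 0, 5 or 10 µM compound in serum-free DMEM for 24 h. Lysates run on 12.5% SDS-PAGE and immunoblotted for iNOS or TREM2, with GAPDH as loading control, ECL detection. Densitometry given as % of LPS alone, three experiments.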

SH-SY5Y [11] = test: Cytotoxicity against human SH-SY5Y cells assessed as effect on cell viability up to 5 uM after 24 hrs by MTT assay; assay type: cell-based
In short: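 SH-SY5Y cells grown in DMEM with 10% FBS, 2 mM L-glutamine and penicillin/streptomycin, seeded 2×10^4 cells/well, 24 h, then exposed 24 h to 1.25–40 µM. Viability read as MTT reduction: MTT 0.5 mg/mL in HBSS 2 h at 37 °C, formazan dissolved in isopropanol, absorbance 570 nm (reference 690 nm).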

Cannabinoid receptor 2 [12] = molecular target: T1, Cannabinoid receptor 2; test: Potency index, ratio of SR144528 Ki to compound Ki for displacement of 3[H]-CP55940 from human recombinant CB2
N9 [13] = test: Immunomodulatory activity in LPS-induced mouse N9 cells assessed as reduction in TREM2 expression at 5 uM after 24 hrs by Western blotting analysis relative to control; assay type: functional, cell-based; in short: as §1
N9 [14] = test: Downregulation of total GAPDH in LPS-induced mouse N9 cells at 5 uM after 24 hrs by Western blotting analysis; assay type: ADME, cell-based; conditions: n9, 24 h; in short: as §1
SH-SY5Y [15] = test: Neuroprotection against amyloid beta (1 to 42) induced toxicity in human SH-SY5Y cells after 4 hrs by MTT assay; assay type: functional, cell-based
In short: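 SH-SY5Y cells seeded 3×10^4/well, 24 h, then treated 4 h with Aβ1-42 oligomers (10 µM) plus compound at 0.625–5.0 µM. Read by MTT formazan exocytosis assay: MTT 0.5 mg/mL in HBSS 1 h at 37 °C, intracellular formazan dissolved in 1% Tween 20, absorbance 570 nm (reference 690 nm). At least three independent experiments.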

| SMILES | Ratio Ki (Homo sapiens) | IC50 (Cannabinoid receptor 2 [1]) | inhibition (Cholinesterase [2]) | Ki (Cannabinoid receptor 2 [3]) | Ki (Cannabinoid receptor 1 [4]) | IC50 (Cannabinoid receptor 1 [5]) | IC50 (Cholinesterase [6]) | Ratio IC50 (Cholinesterase [7]) | Activity (Cannabinoid receptor 2 [8]) | Activity (Cannabinoid receptor 2 [9]) | inhibition at 5 µM (N9 [10]) | Activity (SH-SY5Y [11]) | Ratio Ki (Cannabinoid receptor 2 [12]) | Activity (N9 [13]) | Activity (N9 [14]) | Activity (SH-SY5Y [15]) |
| --- | --- | --- | --- | --- | --- | --- | --- | --- | --- | --- | --- | --- | --- | --- | --- | --- |
| COc1ccc(CNc2ccc(C(=O)c3c(-c4ccc(OC)cc4)oc4ccccc34)cc2)cc1 | > 10 | 3860 nM | < 10% | 1020 nM | > 10000 nM | > 10000 nM |  |  |  |  |  |  |  |  |  |  |
| COc1ccc(-c2oc3ccccc3c2C(=O)c2ccc(NCc3cc(F)cc(F)c3)cc2)cc1 | > 33 | 1150 nM | < 10% | 300 nM | > 10000 nM | > 10000 nM |  |  |  |  |  |  |  |  |  |  |
| COc1ccc(-c2oc3ccccc3c2C(=O)c2ccc(OCCCN(C)Cc3ccccc3)cc2)cc1 | 4.2 | 440 nM | 35% | 120 nM | 500 nM | 2060 nM | 135000 nM |  |  |  |  |  |  |  |  |  |
| COc1ccc(-c2oc3ccccc3c2C(=O)c2ccc(OCCCCCN(C)Cc3ccccc3)cc2)cc1 |  | > 10000 nM | > 90% | > 10000 nM | 1760 nM | 7200 nM | 1090 nM | 19 |  |  |  |  |  |  |  |  |
| COc1ccc(-c2oc3ccccc3c2C(=O)c2ccc(N(Cc3ccccc3)Cc3ccccc3)cc2)cc1 | > 11 | 3640 nM | 30.9% | 920 nM | > 10000 nM | > 10000 nM |  |  |  |  |  |  |  |  |  |  |
| COc1ccc(-c2oc3ccccc3c2C(=O)c2ccc(N(C)Cc3ccc(F)cc3)cc2)cc1 | 7.4 | 10 nM | < 10% | 2.7 nM | 20 nM | 80 nM |  |  | Dose-dependent effect | Active | 60% | Non-Toxic | 600 | inactive |  |  |
| COc1ccc(-c2oc3ccccc3c2C(=O)c2ccc(OCCN(C)Cc3ccccc3)cc2)cc1 | 0.6 | 2630 nM | 65% | 690 nM | 430 nM | 1520 nM | 14000 nM |  |  |  |  |  |  |  |  |  |
| CN(CCCCCCCOc1ccc(-c2oc3ccccc3c2C(=O)c2ccccc2)cc1)Cc1ccccc1 |  |  |  |  |  |  |  |  |  |  |  |  |  |  | Toxic |  |
| COc1ccc(-c2oc3ccccc3c2C(=O)c2ccc(NCc3ccc(F)cc3)cc2)cc1 | 39 | 70 nM | 60.8% | 20 nM | 780 nM | 3210 nM |  |  |  |  | 83% | Non-Toxic |  | inactive |  | Dose-dependent effect |
| COc1ccc(-c2oc3ccccc3c2C(=O)c2ccc(NCc3ccccn3)cc2)cc1 | > 7.5 | 5090 nM | 15.3% | 1340 nM | > 10000 nM | > 10000 nM |  |  |  |  |  |  |  |  |  |  |
| COc1ccc(-c2oc3ccccc3c2C(=O)c2ccc(NCc3ccc(C#N)cc3)cc2)cc1 | 130 | 90 nM | < 10% | 20 nM | 2600 nM | 9120 nM |  |  |  |  |  |  |  |  |  |  |
| COc1ccc(-c2oc3ccccc3c2C(=O)c2ccc(-n3cc(COc4cccc(F)c4)nn3)cc2)cc1 |  | > 10000 nM | < 10% | > 10000 nM | > 10000 nM | > 10000 nM |  |  |  |  |  |  |  |  |  |  |
| CCCCCCCNc1ccc(C(=O)c2c(-c3ccc(OC)cc3)oc3ccccc23)cc1 | 4 | 1540 nM | 30.2% | 410 nM | 1660 nM | 5840 nM |  |  |  |  |  |  |  |  |  |  |
| COc1ccc(-c2oc3ccccc3c2C(=O)c2ccc(NCC3CC3)cc2)cc1 | 4.3 | 410 nM | 22.4% | 110 nM | 470 nM | 1670 nM |  |  |  |  |  |  |  |  |  |  |
| COc1ccc(-c2oc3ccccc3c2C(=O)c2ccc(OCCCCN(C)Cc3ccccc3)cc2)cc1 |  | > 10000 nM | 35.2% | > 10000 nM | 860 nM | 3520 nM | 219000 nM |  |  |  |  |  |  |  |  |  |
| COc1ccc(-c2oc3ccccc3c2C(=O)c2ccc(NCc3ccccc3)cc2)cc1 | > 59 | 660 nM | < 10% | 170 nM | > 10000 nM | > 10000 nM |  |  |  |  |  |  |  |  |  |  |
| COc1ccc(-c2oc3ccccc3c2C(=O)c2ccc(N(Cc3ccc(F)cc3)Cc3ccc(F)cc3)cc2)cc1 | > 23 | 1650 nM | 75% | 430 nM | > 10000 nM | > 10000 nM | 6030 nM |  |  |  |  |  |  |  |  |  |
| CCCCCNc1ccc(C(=O)c2c(-c3ccc(OC)cc3)oc3ccccc23)cc1 | 1.1 | 260 nM | 72.2% | 70 nM | 80 nM | 300 nM | 3900 nM |  |  |  |  |  |  |  |  |  |
| COc1ccc(-c2oc3ccccc3c2C(=O)c2ccc(N(Cc3cc(F)cc(F)c3)Cc3cc(F)cc(F)c3)cc2)cc1 |  | > 10000 nM | 67% | > 10000 nM | > 10000 nM | > 10000 nM | 11700 nM |  |  |  |  |  |  |  |  |  |
